Results as given in ChEMBL document CHEMBL4725360, “Optimization of Acetazolamide-Based Scaffold as Potent Inhibitors of Vancomycin-Resistant Enterococcus” (J Med Chem, 2020).
Values after ≈ are worked out from the molar mass of the structure shown. Active and inactive are the calls of the source. No cut-off for these calls is given here.

Tests used:
Enterococcus faecium [1] = assay: Antibacterial activity against Enterococcus faecium HM965 incubated for 18 to 20 hrs under aerobic condition by CLSI protocol based broth microdilution assay; assay type: functional; conditions: time hrs 18-20
Outline: (§1)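 Broth microdilution per CLSI. Strains grown aerobically overnight on trypticase soy agar at 37 °C. Inoculum set to 0.5 McFarland, diluted in trypticase soy broth to about 5 × 10⁵ CFU/mL. Agents serially diluted, plates incubated aerobically at 37 °C for 18–20 h. MIC is the lowest concentration with no visible growth. Compound stocks 10 mg/mL in DMSO.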

Enterococcus faecium [2] = assay: Inhibition of carbonic anhydrase in Enterococcus faecium ATCC 700221 assessed as antibacterial activity incubated for 18 to 20 hrs in presence of 5% CO2 by CLSI protocol based broth microdilution assay; conditions: time hrs 18-20
Outline: (§2)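 CLSI broth microdilution: inoculum about 5 × 10⁵ CFU/mL in trypticase soy broth with serial dilutions of agents. Paired plates incubated at 37 °C for 18–20 h, one set in ambient air ("normal"), the other under 5% CO₂. MIC is the lowest concentration completely inhibiting visible growth.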

Enterococcus faecium [3] = assay: Inhibition of carbonic anhydrase in Enterococcus faecium ATCC 700221 assessed as antibacterial activity incubated for 18 to 20 hrs in presence of ambient air by CLSI protocol based broth microdilution assay; conditions: time hrs 18-20; outline: as §2
Caco-2 = assay: Cytotoxicity against human Caco2 cells at 128 ug/ml incubated for 2 hrs by MTS assay; assay type: cell-based; conditions: caco-2, 2 h, dose 128 µg/ml
Outline: (§3)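 Caco-2 cells maintained in DMEM with 10% FBS, non-essential amino acids and penicillin-streptomycin at 37 °C, 5% CO₂. Compound exposure for 2 h in serum-free medium at several concentrations; DMSO-matched controls. Viability expressed relative to DMSO controls (mean ± SD), and CC₅₀ derived.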

Enterococcus faecium [4] = assay: Antibacterial activity against Enterococcus faecium NR-31914 incubated for 18 to 20 hrs under aerobic condition by CLSI protocol based broth microdilution assay; assay type: functional; conditions: time hrs 18-20; outline: as §1
Enterococcus faecium [5] = assay: Antibacterial activity against Enterococcus faecium NR-31971 incubated for 18 to 20 hrs under aerobic condition by CLSI protocol based broth microdilution assay; assay type: functional; conditions: time hrs 18-20; outline: as §1
Enterococcus faecium [6] = assay: Antibacterial activity against Enterococcus faecium NR-31916 incubated for 18 to 20 hrs under aerobic condition by CLSI protocol based broth microdilution assay; assay type: functional; conditions: time hrs 18-20; outline: as §1
Enterococcus faecium [7] = assay: Antibacterial activity against Enterococcus faecium NR-28978 incubated for 18 to 20 hrs under aerobic condition by CLSI protocol based broth microdilution assay; assay type: functional; conditions: time hrs 18-20; outline: as §1
Enterococcus faecium [8] = assay: Antibacterial activity against Enterococcus faecium NR-31972 incubated for 18 to 20 hrs under aerobic condition by CLSI protocol based broth microdilution assay; assay type: functional; conditions: time hrs 18-20; outline: as §1
Enterococcus faecalis [9] = assay: Antibacterial activity against Enterococcus faecalis HM-335 incubated for 18 to 20 hrs under aerobic condition by CLSI protocol based broth microdilution assay; assay type: functional; conditions: time hrs 18-20; outline: as §1
Enterococcus faecalis [10] = assay: Antibacterial activity against Enterococcus faecalis NR-31975 incubated for 18 to 20 hrs under aerobic condition by CLSI protocol based broth microdilution assay; assay type: functional, organism-based; conditions: time hrs 18-20; outline: as §1
Enterococcus faecium [11] = assay: Antibacterial activity against Enterococcus faecium NR-32052 incubated for 18 to 20 hrs under aerobic condition by CLSI protocol based broth microdilution assay; assay type: functional; conditions: time hrs 18-20; outline: as §1
Enterococcus faecium [12] = assay: Antibacterial activity against Enterococcus faecium HM968 incubated for 18 to 20 hrs under aerobic condition by CLSI protocol based broth microdilution assay; assay type: functional; conditions: time hrs 18-20; outline: as §1
Enterococcus faecalis [13] = assay: Antibacterial activity against Enterococcus faecalis HM-334 incubated for 18 to 20 hrs under aerobic condition by CLSI protocol based broth microdilution assay; assay type: functional; conditions: time hrs 18-20; outline: as §1
[14] = Cytotoxicity against human Caco2 cells incubated for 2 hrs by MTS assay; assay type: cell-based; conditions: Caco-2 cells; outline: as §3
Enterococcus faecalis [15] = assay: Antibacterial activity against Enterococcus faecalis NR-31970 incubated for 18 to 20 hrs under aerobic condition by CLSI protocol based broth microdilution assay; assay type: functional, organism-based; conditions: time hrs 18-20; outline: as §1
Enterococcus faecium [16] = assay: Antibacterial activity against Enterococcus faecium NR-31903 incubated for 18 to 20 hrs under aerobic condition by CLSI protocol based broth microdilution assay; assay type: functional; conditions: time hrs 18-20; outline: as §1
Enterococcus faecium [17] = assay: Antibacterial activity against Enterococcus faecium NR-32065 incubated for 18 to 20 hrs under aerobic condition by CLSI protocol based broth microdilution assay; assay type: functional; conditions: time hrs 18-20; outline: as §1

With CC1(C(=O)Nc2nnc(S(N)(=O)=O)s2)CCCCC1 the MIC (Enterococcus faecium [1]) was 0.25 µg/mL (≈ 0.821 µM).
For NS(=O)(=O)c1nnc(NC(=O)CN2CCCC2)s1, the inhibition (Enterococcus faecium [2]) was “inactive”, the inhibition (Enterococcus faecium [3]) was “Active” and the MIC (Enterococcus faecium [1]) was 1 µg/mL (≈ 3.43 µM).
For NS(=O)(=O)c1nnc(NC(=O)C2CCCC2)s1, the Activity (Caco-2) was “Non-Toxic”, the inhibition (Enterococcus faecium [2]) was “inactive” and the MIC (Enterococcus faecium [4]) was 0.5 µg/mL (≈ 1.81 µM). For the same molecule, the MIC (Enterococcus faecium [5]) was 1 µg/mL (≈ 3.62 µM), the MIC (Enterococcus faecium [6]) was 0.5 µg/mL (≈ 1.81 µM) and the MIC (Enterococcus faecium [7]) was 0.5 µg/mL (≈ 1.81 µM). The MIC (Enterococcus faecium [8]) was 1 µg/mL (≈ 3.62 µM), the MIC (Enterococcus faecalis [9]) was 0.5 µg/mL (≈ 1.81 µM) and the inhibition (Enterococcus faecium [3]) was “Active”. The Activity (Enterococcus faecalis [10]) was “Active”, the MIC (Enterococcus faecium [11]) was 0.5 µg/mL (≈ 1.81 µM) and the MIC (Enterococcus faecium [12]) was 0.5 µg/mL (≈ 1.81 µM). The MIC (Enterococcus faecalis [13]) was 0.5 µg/mL (≈ 1.81 µM), the CC50 at 2 h [14] was over 128 µg/mL and the Activity (Enterococcus faecalis [15]) was “Active”. For the same molecule, the MIC (Enterococcus faecium [16]) was 0.5 µg/mL (≈ 1.81 µM), the MIC (Enterococcus faecium [1]) was 0.25 µg/mL (≈ 0.905 µM) and the MIC (Enterococcus faecium [17]) was 0.5 µg/mL (≈ 1.81 µM).
Work on CCNc1nnc(S(N)(=O)=O)s1 yielded an MIC (Enterococcus faecium [1]) of over 64 µg/mL.
CC(=O)Nc1nnc(S(C)(=O)=O)s1 showed an MIC (Enterococcus faecium [1]) of over 64 µg/mL.
In the case of CC1CCC(C(=O)Nc2nnc(S(N)(=O)=O)s2)CC1 (stereo unspecified), the MIC (Enterococcus faecium [1]) is reported as 0.25 µg/mL (≈ 0.821 µM).
With CN1CCN(CC(=O)Nc2nnc(S(N)(=O)=O)s2)CC1 the inhibition (Enterococcus faecium [2]) was “inactive”, the inhibition (Enterococcus faecium [3]) was “Active” and the MIC (Enterococcus faecium [1]) was 8 µg/mL (≈ 25 µM).
For CC(C)C(=O)Nc1nnc(S(N)(=O)=O)s1, the inhibition (Enterococcus faecium [2]) was “inactive”, the inhibition (Enterococcus faecium [3]) was “Active” and the MIC (Enterococcus faecium [1]) was 1 µg/mL (≈ 4 µM).
NS(=O)(=O)c1nnc(NC(=O)CN2CCCCC2)s1 gave an MIC (Enterococcus faecium [1]) of 1 µg/mL (≈ 3.27 µM).
In the case of NS(=O)(=O)c1nnc(NC(=O)CCc2ccccc2)s1, the Activity (Caco-2) is reported as “Non-Toxic”, the inhibition (Enterococcus faecium [2]) is reported as “inactive” and the MIC (Enterococcus faecium [4]) is reported as 0.25 µg/mL (≈ 0.8 µM). For the same molecule, the MIC (Enterococcus faecium [5]) was 0.125 µg/mL (≈ 0.4 µM), the MIC (Enterococcus faecium [6]) was 0.125 µg/mL (≈ 0.4 µM) and the MIC (Enterococcus faecium [7]) was 0.5 µg/mL (≈ 1.6 µM). The MIC (Enterococcus faecium [8]) was 0.125 µg/mL (≈ 0.4 µM), the MIC (Enterococcus faecalis [9]) was 0.125 µg/mL (≈ 0.4 µM) and the inhibition (Enterococcus faecium [3]) was “Active”. The MIC (Enterococcus faecium [11]) was 0.5 µg/mL (≈ 1.6 µM), the MIC (Enterococcus faecium [12]) was 0.25 µg/mL (≈ 0.8 µM) and the MIC (Enterococcus faecalis [13]) was 0.015 µg/mL (≈ 0.048 µM). The CC50 at 2 h [14] was over 128 µg/mL, the MIC (Enterococcus faecium [16]) was 0.25 µg/mL (≈ 0.8 µM) and the MIC (Enterococcus faecium [1]) was 0.06 µg/mL (≈ 0.192 µM). For the same molecule, the MIC (Enterococcus faecium [17]) was 0.125 µg/mL (≈ 0.4 µM).
For CCCCCCC(=O)Nc1nnc(S(N)(=O)=O)s1, the Activity (Caco-2) was “Non-Toxic”, the inhibition (Enterococcus faecium [2]) was “inactive” and the MIC (Enterococcus faecium [4]) was 0.03 µg/mL (≈ 0.103 µM). For the same molecule, the MIC (Enterococcus faecium [5]) was 0.03 µg/mL (≈ 0.103 µM), the MIC (Enterococcus faecium [6]) was 0.06 µg/mL (≈ 0.205 µM) and the MIC (Enterococcus faecium [7]) was 0.06 µg/mL (≈ 0.205 µM). The MIC (Enterococcus faecium [8]) was 0.03 µg/mL (≈ 0.103 µM), the MIC (Enterococcus faecalis [9]) was 0.015 µg/mL (≈ 0.0513 µM) and the inhibition (Enterococcus faecium [3]) was “Active”. The Activity (Enterococcus faecalis [10]) was “Active”, the MIC (Enterococcus faecium [11]) was 0.03 µg/mL (≈ 0.103 µM) and the MIC (Enterococcus faecium [12]) was 0.015 µg/mL (≈ 0.0513 µM). The MIC (Enterococcus faecalis [13]) was 0.015 µg/mL (≈ 0.0513 µM), the CC50 at 2 h [14] was over 128 µg/mL and the Activity (Enterococcus faecalis [15]) was “Active”. It also gave an MIC (Enterococcus faecium [16]) of 0.03 µg/mL (≈ 0.103 µM), an MIC (Enterococcus faecium [1]) of 0.015 µg/mL (≈ 0.0513 µM) and an MIC (Enterococcus faecium [17]) of 0.03 µg/mL (≈ 0.103 µM).
In the case of CCCC(=O)Nc1nnc(S(N)(=O)=O)s1, the inhibition (Enterococcus faecium [2]) is reported as “inactive”, the inhibition (Enterococcus faecium [3]) is reported as “Active” and the MIC (Enterococcus faecium [1]) is reported as 0.5 µg/mL (≈ 2 µM).
NS(=O)(=O)c1nnc(NCC2CCCCC2)s1 showed an MIC (Enterococcus faecium [1]) of over 64 µg/mL.
NS(=O)(=O)c1nnc(NC(=O)c2ccccc2)s1 showed an MIC (Enterococcus faecium [1]) of 2 µg/mL (≈ 7.03 µM).
With NS(=O)(=O)c1nnc(NC(=O)C2CCC2)s1 the inhibition (Enterococcus faecium [2]) was “inactive”, the inhibition (Enterococcus faecium [3]) was “Active” and the Activity (Enterococcus faecalis [10]) was “Active”. For the same molecule, the Activity (Enterococcus faecalis [15]) was “Active” and the MIC (Enterococcus faecium [1]) was 0.5 µg/mL (≈ 1.91 µM).
